The test system of test [1] is Saccharomyces cerevisiae. Briefly: DNA damaging activity against RS322YK rad52 DNA repair gene deficient Saccharomyces cerevisiae mutant assessed as drug level required to produce 12 mm zone of inhibition after 48 hrs. It counts as functional. Summed up:
(§1)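 Agar well-diffusion test on Saccharomyces cerevisiae strains differing in DNA-repair genes. Sample is placed in a 100 μl well and the plate is incubated 48 h at 37°. The value is the concentration in μg/ml that gives a 12 mm diameter inhibition zone around the well.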

Test [2] deals with Saccharomyces cerevisiae. Briefly: DNA damaging activity against RS167N rad6 DNA repair gene deficient Saccharomyces cerevisiae mutant assessed as drug level required to produce 12 mm zone of inhibition after 48 hrs. It counts as functional. Summed up: as §1
Test [3] deals with Saccharomyces cerevisiae. The test can be described thus: DNA damaging activity against DNA repair gene deficient Saccharomyces cerevisiae mutant assessed as drug level required to produce 12 mm zone of inhibition after 48 hrs.

SMILES strings stand for the structures. A value given as a limit tells only on which side of the number the result lay.

This is an account of results in ChEMBL document CHEMBL1148169, “Bioactive and other sesquiterpenoids from Porella cordeana” (1993).

Turning to `CC1(C)CCC[C@]2(C)C3=C(COC3=O)C(=O)C[C@@H]12`, the IC12 in the test with Saccharomyces cerevisiae [1], with Saccharomyces cerevisiae [2] and with Saccharomyces cerevisiae [3] was > 1000 µg/mL each time.

Regarding `CC1(C)CCC[C@@]2(C)C1=CC(=O)C1=C2C(=O)OC1`, the IC12 in the test on Saccharomyces cerevisiae [1], in the test on Saccharomyces cerevisiae [2] and with Saccharomyces cerevisiae [3] was > 1000 µg/mL throughout.

As for `C[C@@H]1CCCC2=CC(=O)[C@@H]3[C@@H](C3(C)C)[C@]21C` [ARISTOLONE], the IC12 was 390 µg/mL with Saccharomyces cerevisiae [1], > 1000 µg/mL in the test on Saccharomyces cerevisiae [2] and > 1000 µg/mL with Saccharomyces cerevisiae [3].

As to `CC1(C)CCC[C@]2(C)[C@H]3C(=O)OCC3=CC[C@@H]12` [DRIMENIN], the IC12 in the test on Saccharomyces cerevisiae [1] is 200 µg/mL; with Saccharomyces cerevisiae [2], > 1000 µg/mL; in the test with Saccharomyces cerevisiae [3], > 1000 µg/mL.

As to `C[C@@H]1[C@@H]2C[C@@]3(C)C(=O)c4ccoc4C[C@@]13C(=O)O2` [NORPINGUISANOLIDE], the IC12 with Saccharomyces cerevisiae [1], with Saccharomyces cerevisiae [2] and with Saccharomyces cerevisiae [3] was > 1000 µg/mL throughout.
